In ChEMBL document CHEMBL2034815, “Synthesis and evaluation of N(1)-alkylindole-3-ylalkylammonium compounds as nicotinic acetylcholine receptor ligands” (Bioorg Med Chem, 2012):
The source made the active and inactive calls. The rule behind the calls is not given here.

What was measured:
[1] = Displacement of [3H]epibatidine from (alpha1)2beta1gammadelta nAChR in electric ray electroplax P1 membrane after 90 mins by liquid scintillation counting; design: species or system Tetronarce californica
In short: (§1)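 Rat forebrain P2, calf adrenal P1 or Torpedo californica electroplax P1 membranes (60 µg protein) with 0.5 nM (±)-[3H]epibatidine in HEPES-salt solution (15 mM HEPES, 120 mM NaCl, 5.4 mM KCl, 0.8 mM MgCl2, 1.8 mM CaCl2) at 22 °C. Run in duplicate. Nonspecific binding defined with 300 µM (−)-nicotine. Filtered on PEI-soaked GF/B filters. Ki derived from IC50 by Cheng-Prusoff, Kd 10 pM.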

[2] = Displacement of [3H]epibatidine from alpha3beta4* nAChR in calf adrenal P1 membrane after 90 mins by liquid scintillation counting; assay type: cell membranes, Bos taurus; in short: as §1
[3] = Displacement of [3H]epibatidine from alpha4beta2* nAChR in Sprague-Dawley rat brain P2 membrane after 90 mins by liquid scintillation counting; assay type: tissue-based; in short: as §1
[4] = Displacement of [3H]MLA from alpha7* nAChR in Sprague-Dawley rat brain P2 membrane after 180 mins by liquid scintillation counting
Rattus norvegicus = species on record: Rattus norvegicus; test: Displacement of [3H]epibatidine from alpha4beta2* nAChR in Sprague-Dawley rat brain P2 membrane up to 50 uM after 90 mins by liquid scintillation counting; assay type: tissue-based
[5] = Displacement of [3H]MLA from alpha7* nAChR in rat brain membrane; assay type: cell membranes
In short: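 Rat brain crude P2 membranes in HEPES-salt solution (15 mM HEPES, 120 mM NaCl, 5.4 mM KCl, 0.8 mM MgCl2, 1.8 mM CaCl2), 22 °C, duplicates. [3H]MLA 2 nM final, 180 min; nonspecific binding with 1 µM MLA. GF/B filtration (1% PEI presoaked), scintillation counting. Nonlinear regression IC50; Ki by Cheng-Prusoff with Kd = 1 nM.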

Row | SMILES | Ki [1] [µM] | Ki [2] [µM] | Ki [3] [µM] | Ki [4] [µM] | Activity (Rattus norvegicus) | Ki [5] [µM]
1 | CCCCCCCCn1cc(CCN(C)C)c2ccccc21 | > 10 | > 10 | > 10 | > 10 |  | 
2 | CCCCCCCCCCCCn1cc(CN(C)C)c2ccccc21 |  | > 10 | > 10 | > 10 |  | 
3 | CC(C)=CCn1cc(CN(C)C)c2ccccc21 |  | > 10 | > 10 |  |  | 
4 | CCCCCCCCCCn1cc(CCN(C)C)c2ccccc21 |  | > 10 | > 10 |  |  | 
5 | CCCCCCCCCCCCn1cc(CCN(C)C)c2ccccc21 |  | > 10 | > 10 |  |  | 
6 | CCCCCCCCCCn1cc(CC[N+](C)(C)C)c2ccccc21 |  | > 10 | > 10 |  |  | 
7 | CCCCCCCCCCn1cc(C[N+](C)(C)C)c2ccccc21 |  | > 10 | > 10 | > 10 |  | 
8 | CNCCc1cn(CC=C(C)C)c2cc(Br)ccc12 [DEFORMYLFLUSTRABROMINE B] |  | > 10 | > 10 |  | inactive | 17
9 | CCCCCCCCn1c(C[N+](C)(C)C)cc2ccccc21 |  | > 10 | > 10 | > 10 |  | 
10 | CCCCCCCCn1cc(CC[N+](C)(C)C)c2ccccc21 |  | > 10 | 0.527 |  |  | 
11 | CC(C)=CCn1cc(CCN(C)C)c2ccccc21 |  | 1.82 | > 10 | > 10 |  | 
12 | CNCCc1cn(CC=C(C)C)c2ccccc12 |  | > 10 | > 10 | > 10 |  | 
13 | CN1CCC[C@H]1c1cccnc1 [NICOTINE] |  | 0.0753 | 0.00085 | 0.129 |  | 
14 | CCCCCCCCn1c(CN(C)C)cc2ccccc21 |  | > 10 | > 10 | > 10 |  | 
15 | CN(C)CCc1cn(C)c2ccccc12 |  | 3.68 | > 10 |  |  | 
16 | CC(C)=CCn1cc(CC[N+](C)(C)C)c2ccccc21 | 2.36 | 0.0939 | 0.136 | 0.862 |  | 
17 | CC(C)=CCn1cc(C[N+](C)(C)C)c2ccc(Br)cc21 |  | > 1 | 0.203 | > 1 |  | 
18 | Cn1cc(CC[N+](C)(C)C)c2ccccc21 | > 10 | 2.01 | > 10 | > 10 |  | 
19 | CCCCCCCCCCCCn1cc(C[N+](C)(C)C)c2ccccc21 |  | > 10 | > 10 | > 10 |  | 

Row | SMILES | Ki [1] [µM] | Ki [2] [µM] | Ki [3] [µM] | Ki [4] [µM] | Activity (Rattus norvegicus) | Ki [5] [µM]
20 | CCCCCCCCn1cc(CCC[N+](C)(C)C)c2ccccc21 |  | > 10 | 0.243 | > 1 |  | 
21 | CCCCCCCCn1cc(CN(C)C)c2ccccc21 |  | > 10 | > 10 | > 10 |  | 
22 | CCCCCCCCCCn1cc(CCCN(C)C)c2ccccc21 |  | > 10 | > 10 | > 10 |  | 
23 | C=CCn1cc(CCN(C)C)c2ccccc21 |  | 2.85 | > 10 | > 10 |  | 
24 | CCCCCCCCn1cc(CCCN(C)C)c2ccccc21 |  | > 10 | > 10 |  |  | 
25 | CCCCCCCCCCn1cc(CN(C)C)c2ccccc21 |  | > 10 | > 10 | > 10 |  | 
26 | CCCCCCCCCCCCn1cc(CC[N+](C)(C)C)c2ccccc21 |  | > 10 | > 10 |  |  | 
27 | CCCCCCCCn1cc(C[N+](C)(C)C)c2ccccc21 |  | 3.4 | 0.706 | > 5 |  | 
28 | CNCCc1cn(C)c2ccccc12 |  | > 10 | > 10 |  |  | 
29 | CC(C)=CCn1cc(CC[N+](C)(C)C)c2ccc(Br)cc21 | > 10 | 5.33 | 0.412 | 1.53 |  | 
30 | CCCCCCCCCCCCn1cc(CCCN(C)C)c2ccccc21 |  | > 10 | > 10 | > 10 |  | 
31 | CC(C)=CCn1cc(C[N+](C)(C)C)c2ccccc21 |  | > 10 | 0.435 | > 10 |  | 
32 | C=CCn1cc(CCNC)c2ccccc21 |  | > 10 | > 10 |  |  | 
33 | CC(C)=CCn1cc(CC[N+]2(C)CCCC2)c2ccccc21 |  |  | > 10 |  |  | 
34 | C=CCn1cc(CC[N+](C)(C)C)c2ccccc21 | > 10 | 0.365 | 0.517 | 6.8 |  | 
35 | CCCCCCCCCCCCn1cc(CCC[N+](C)(C)C)c2ccccc21 |  | > 10 | > 10 | > 10 |  | 
36 | CCCCCCCCCCn1cc(CCC[N+](C)(C)C)c2ccccc21 |  | > 10 | > 10 | > 10 |  | 
37 | CC(C)=CCn1cc(CN(C)C)c2ccc(Br)cc21 |  | > 10 | 1.38 |  |  | 
